Laboratory results: ChEMBL document CHEMBL5149991 (J Med Chem, 2021)

Columns and labels:
D(3) dopamine receptor [1] = molecular target: T1, D(3) dopamine receptor (Homo sapiens, UniProt P35462); experiment: Agonist activity at human D3 receptor stably expressed in HEK293T cells co-expressing ElucN-betaarr2 hD3R-ElucC by beta-arrestin2 recruitment assay; type: functional, cell-based
Histamine H3 receptor = Histamine H3 receptor (Homo sapiens, UniProt Q9Y5N1); experiment: Displacement of [3H]UR-PI294 from human histamine H3 receptor stably expressed in baculovirus infected Sf9 cell membrane co-expressing G-alphai2 and G-beta1gamma2 incubated for 60 mins by scintillation counting analysis; type: cell membranes
Summary of the method: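 hH3R + Gαi2 + Gβ1γ2 expressed in Sf9 membranes. […] Mean ± SEM from N independent experiments in triplicate.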

[2] = molecular target: Histamine H2 receptor (Cavia porcellus) (UniProt P47747); experiment: Agonist activity at histamine H2 receptor in spontaneous beating guinea pig right atrium assessed as increase in heart beat at 30 uM relative to histamine; type: functional, tissue-based; details: Right cardiac atrium
Histamine H4 receptor = Histamine H4 receptor (Homo sapiens, UniProt Q9H3N8)
Histamine H2 receptor [3] = molecular target: T2, Histamine H2 receptor (Homo sapiens, UniProt P25021); experiment: Agonist activity at human histamine H2 receptor stably expressed in HEK293T cells co-expressing NlucN-mGs/hH2R-NlucC assessed as induction of mini-Gs protein recruitment using furimazine as substrate measured for 45 mins by luminescence assay
D(3) dopamine receptor [4] = molecular target: T1, D(3) dopamine receptor; experiment: Displacement of [3H]N-methylspiperone from human D3 receptor stably expressed in HEK293T cells co-expressing luciferase and CEK incubated for 140 mins by radioligand competition binding based assay; type: cell-based
Histamine H2 receptor [5] = molecular target: T2, Histamine H2 receptor; experiment: Agonist activity at human histamine H2 receptor stably expressed in HEK293T cells co-expressing ARRB2 incubated for 60 mins by beta-arrestin2 recruitment assay; type: functional, cell-based
Histamine H2 receptor [6] = molecular target: T2, Histamine H2 receptor; experiment: Displacement of [3H]UR-DE257 from human histamine H2 receptor stably expressed in baculovirus infected Sf9 cell membrane co-expressing RG-Salpha S incubated for 60 mins by scintillation counting analysis; type: cell membranes
[7] = molecular target: Histamine H2 receptor (Cavia porcellus) (UniProt P47747); experiment: Agonist activity at guinea pig histamine H2 receptor stably transfected in HEK293T cells co-expressing NlucN-mGs/gpH2R-NlucC assessed as maximum efficacy at 100 uM by mini-G protein recruitment assay relative to histamine; type: functional, cell-based
[8] = Chemical stability in pH 7.4 buffer measured at 0 to 2 weeks by HPLC analysis; type: physicochemical; details: time 0-2 weeks
Histamine H2 receptor [9] = molecular target: T2, Histamine H2 receptor; experiment: Agonist activity at human histamine H2 receptor stably expressed in baculovirus infected Sf9 cell membrane co-expressing RG-Salpha S incubated for 90 mins by [35S]GTPgammaS binding based liquid scintillation counting method; type: functional, cell membranes

Sequence of Histamine H4 receptor (Q9H3N8 whole entry): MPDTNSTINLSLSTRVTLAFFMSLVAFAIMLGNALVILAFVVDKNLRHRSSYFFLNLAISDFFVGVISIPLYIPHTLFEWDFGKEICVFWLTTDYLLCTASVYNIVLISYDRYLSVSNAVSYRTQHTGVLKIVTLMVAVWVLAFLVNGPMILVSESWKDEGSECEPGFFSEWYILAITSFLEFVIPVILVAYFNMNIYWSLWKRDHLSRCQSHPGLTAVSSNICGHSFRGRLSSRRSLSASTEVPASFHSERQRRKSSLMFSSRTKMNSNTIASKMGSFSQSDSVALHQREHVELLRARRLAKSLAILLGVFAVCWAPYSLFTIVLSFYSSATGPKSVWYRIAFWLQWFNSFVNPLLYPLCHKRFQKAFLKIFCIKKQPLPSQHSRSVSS
T2 sequence (P25021 whole entry): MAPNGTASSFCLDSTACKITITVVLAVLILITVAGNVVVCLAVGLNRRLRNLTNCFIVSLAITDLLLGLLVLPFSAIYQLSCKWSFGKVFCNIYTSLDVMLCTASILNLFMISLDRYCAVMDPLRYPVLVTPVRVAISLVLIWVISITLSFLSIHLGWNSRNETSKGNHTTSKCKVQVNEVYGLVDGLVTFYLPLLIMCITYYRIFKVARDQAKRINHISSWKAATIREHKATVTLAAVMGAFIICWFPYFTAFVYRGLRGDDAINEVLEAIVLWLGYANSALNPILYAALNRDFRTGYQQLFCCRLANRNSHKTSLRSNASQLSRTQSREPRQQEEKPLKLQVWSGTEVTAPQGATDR
T1 sequence (P35462 whole entry): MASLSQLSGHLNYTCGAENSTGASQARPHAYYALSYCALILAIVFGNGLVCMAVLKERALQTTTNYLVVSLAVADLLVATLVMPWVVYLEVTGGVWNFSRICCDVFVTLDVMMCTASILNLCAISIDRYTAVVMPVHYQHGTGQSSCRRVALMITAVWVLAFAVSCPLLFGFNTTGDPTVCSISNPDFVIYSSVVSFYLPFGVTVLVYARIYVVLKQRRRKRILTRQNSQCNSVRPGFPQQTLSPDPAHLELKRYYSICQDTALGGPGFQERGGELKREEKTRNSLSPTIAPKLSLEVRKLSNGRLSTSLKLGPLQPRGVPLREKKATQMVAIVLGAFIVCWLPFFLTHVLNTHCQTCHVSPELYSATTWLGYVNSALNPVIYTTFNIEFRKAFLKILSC
Sequence of Histamine H3 receptor (Q9Y5N1 whole entry): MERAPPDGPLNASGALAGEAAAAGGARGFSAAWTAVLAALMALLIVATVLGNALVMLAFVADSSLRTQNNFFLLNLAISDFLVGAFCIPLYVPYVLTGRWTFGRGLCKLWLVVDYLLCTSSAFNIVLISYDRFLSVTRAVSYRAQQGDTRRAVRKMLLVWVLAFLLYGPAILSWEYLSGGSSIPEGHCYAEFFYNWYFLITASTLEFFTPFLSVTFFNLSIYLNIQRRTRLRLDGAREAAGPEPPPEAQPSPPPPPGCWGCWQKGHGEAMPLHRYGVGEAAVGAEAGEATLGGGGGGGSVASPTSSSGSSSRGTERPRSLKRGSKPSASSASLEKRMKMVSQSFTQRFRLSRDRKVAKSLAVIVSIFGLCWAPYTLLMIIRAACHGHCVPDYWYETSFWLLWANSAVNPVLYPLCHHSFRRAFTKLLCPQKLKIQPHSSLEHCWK
Sequence of Histamine H2 receptor (Cavia porcellus) (P47747 whole entry): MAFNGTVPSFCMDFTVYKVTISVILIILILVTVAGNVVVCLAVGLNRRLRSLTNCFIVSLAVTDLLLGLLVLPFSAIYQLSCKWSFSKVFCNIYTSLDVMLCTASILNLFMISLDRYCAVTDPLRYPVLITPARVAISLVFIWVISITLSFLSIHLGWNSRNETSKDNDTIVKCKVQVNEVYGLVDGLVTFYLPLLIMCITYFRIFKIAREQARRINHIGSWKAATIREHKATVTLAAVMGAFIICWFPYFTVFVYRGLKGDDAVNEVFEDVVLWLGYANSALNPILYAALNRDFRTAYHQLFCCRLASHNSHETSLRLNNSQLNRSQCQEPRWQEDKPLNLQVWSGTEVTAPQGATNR

Row | SMILES | EC50 (D(3) dopamine receptor [1]) [nM] | Ki (Histamine H3 receptor) [nM] | Emax [2] [%] | Kd (Histamine H4 receptor) [nM] | Ki (Histamine H4 receptor) [nM] | EC50 (Histamine H2 receptor [3]) [nM] | Ki (D(3) dopamine receptor [4]) [nM] | EC50 (Histamine H2 receptor [5]) [nM] | Ki (Histamine H2 receptor [6]) [nM] | Emax [7] [%] | Stability [8] | EC50 (Histamine H2 receptor [9]) [nM]
1 | C[C@@H](NC(=O)/N=C(\N)NCCCc1ncn[nH]1)c1ccccc1 | > 10000 | > 10000 | 115 | 16 | > 10000 | 25.7 | > 10000 | 324 | 53.7 | 86 | – | –
2 | CCCCCNC(=O)/N=C(\N)NCCCc1nnc(N)s1.O=C(O)C(F)(F)F.O=C(O)C(F)(F)F | – | > 10000 | – | 16 | > 10000 | 5.75 | – | 234 | 3.02 | – | Stable | 25.7
3 | N/C(=N\C(=O)NCc1ccccc1)NCCCc1nnc(N)s1 | 1200 | > 10000 | – | 16 | > 10000 | – | 2630 | – | – | – | – | –
